Source: PMC6811854 (ACS Omega, 2019)

Columns and labels:
[1] = system: Neuro2A cells; assay: Neurite outgrowth assay; assay type: cell-based, mouse; details: for optimum neuritogenic concentration: average neurite length; for neurite outgrowth promotion compared to no inhibitor (vehicle): differentiated Neuro2A cells, 48 h post-treatment, 10, 1, 0.1, 0.01 μM
[2] = system: Zebrafish; assay: Social interaction test in chronic unpredictable stress; assay type: in vivo, Zebrafish (Danio rerio); details: intraperitoneal
Outline: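 Adult zebrafish were held at 28 ± 2 °C on a 14/10 h light/dark cycle. They then had 7 days of chronic unpredictable stress, two varied stressors daily (restraint, 33/23 °C, isolation, crowding, predator, chasing, alarm pheromone, etc.). Test compound was given at 10, 25 or 50 mg/kg, with fluoxetine 15 mg/kg as reference. Each fish then spent 120 s with an unfamiliar pink zebrafish target. Video was scored manually for latency, interaction time and freezing; n = 15.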

[3] = BBB crossing: TLC detection in Zebrafish brain extract; assay type: in vivo; details: 25 mg/kg, intraperitoneal injection
Outline: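 Adult zebrafish were dosed with 25 mg/kg test compound or DMSO vehicle. Fish were anaesthetised on ice, and the whole brain was removed and freeze-dried in liquid nitrogen. Brains were ground in HPLC-grade ethyl acetate, sonicated, centrifuged (10 000 rpm, 20 min) and left 20 min to separate the extract. Compound in the extract was detected by TLC.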

[4] = system: Neuro2A cells; assay: Immunoblot of acetylated H3, H4 and tubulin in Neuro2A cells; assay type: cell-based, mouse; details: 1 μM, compared to vehicle
Outline: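 Neuro2A cells were exposed to compound or vehicle and harvested in Laemmli buffer; protein was assayed by amido black. Equal protein went on 12% SDS-PAGE, then PVDF transfer. Primaries ran overnight at 4 °C and secondaries 2 h at room temperature, with chemiluminescent detection. Acetylated H3, H4 and tubulin were quantified and compared with vehicle by Student's t-test.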

[5] = system: Neuro2A cells; assay: Cell viability assay; assay type: cell-based, mouse; details: 10 μM, 72 h, MTT assay
Outline: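 Neuro2A cells were kept in DMEM/10% FBS with supplements at 37 °C, 5% CO2, and seeded at 10 000 cells/cm2. After 24 h they were differentiated in 1% FBS and exposed to compounds (10, 1.0, 0.1 μM) for 72 h. MTT was added for 2 h at 37 °C, formazan was dissolved in DMSO and absorbance read at 562 nm. Viability is given relative to vehicle.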

[6] = system: HDAC8 (class I), HDAC4 (class IIa), HDAC6 (class IIb); assay: HDACi selectivity assay; assay type: biochemical, Human; details: enzymes immunoprecipitated from HeLA cells; 10, 1, 0.1, 0.01, 0.001 μM
[7] = compound 5 at 50 mg dose, vs vehicle-treated group

For `O=C(CCCCCc1ccc2c(c1)c1ccccc1n2Cc1ccccc1)NO` [Compound 4, 6-(9-Benzyl-9H-carbazol-3-yl)-N-hydroxyhexanamide], the “neurite growth activity and viability above the optimum neuritogenic concentration” value ([1]; Neuro2A cells) was “reduced neurite growth activity and viability”, the optimum neuritogenic concentration ([1]; Neuro2A cells) was 0.1 µM and the “neurite outgrowth promotion compared to no inhibitor (vehicle)” value [1] was “significantly more neurite outgrowth promotion”.
In the case of `O=C(CCCCCCCc1ccc2[nH]c3ccccc3c2c1)NO` [Compound 5, 8-(9H-Carbazol-3-yl)-N-hydroxyoctanamide], the “latency to social interaction” value [2, 7] is reported as “not at 50 mg dose”, the “total time spent in interaction zone” value [2, 7] is reported as “not at 50 mg dose” and the “crossing of the blood-brain barrier (detection in brain extract by TLC)” value [3] is reported as “crossing the BBB”. The “acetylated H3” value [4] was “significant increase”, the “acetylated H4” value [4] was “significant increase” and the acetylated tubulin [4] was “significant increase”. For the same molecule, the “cell viability (cytotoxicity)” value [5] was “does not show any observable toxicity”, the “neurite growth activity and viability above the optimum neuritogenic concentration” value ([1]; Neuro2A cells) was “reduced neurite growth activity and viability” and the “neurite outgrowth compared to vorinostat and tubastatin-A” value ([1]; Neuro2A cells, at optimum neuritogenic concentrations) was “remarkably more neurite outgrowth”. For the same molecule, the optimum neuritogenic concentration ([1]; Neuro2A cells) was 1 µM, the “neurite outgrowth promotion compared to no inhibitor (vehicle)” value [1] was “significantly more neurite outgrowth promotion” and the HDAC class selectivity [6] was “selectivity for class II (class IIa-HDAC4 and class IIb- HDAC6) over class I (HDAC8)”.
For `O=C(CCCCC(=NO)c1ccc2c(c1)c1ccccc1n2Cc1ccccc1)NO` [Compound 6, 6-(9-Benzyl-9H-carbazol-3-yl)-N-hydroxy-6-(hydroxyimino)hexanamide], the “neurite growth activity and viability above the optimum neuritogenic concentration” value ([1]; Neuro2A cells) was “reduced neurite growth activity and viability”, the optimum neuritogenic concentration ([1]; Neuro2A cells) was 0.01 µM and the “neurite outgrowth promotion compared to no inhibitor (vehicle)” value [1] was “significantly more neurite outgrowth promotion”.
In the case of `O=C(CCCCCCC(=NO)c1ccc2c(c1)c1ccccc1n2Cc1ccccc1)NO` [Compound 7, 8-(9-Benzyl-9H-carbazol-3-yl)-N-hydroxy-8-(hydroxyimino)octanamide], the “neurite growth activity and viability above the optimum neuritogenic concentration” value ([1]; Neuro2A cells) is reported as “reduced neurite growth activity and viability”, the optimum neuritogenic concentration ([1]; Neuro2A cells) is reported as 0.1 µM and the “neurite outgrowth promotion compared to no inhibitor (vehicle)” value [1] is reported as “significantly more neurite outgrowth promotion”.
In the case of `O=C(CCCCc1ccc2c(c1)c1ccccc1n2CC(=O)NO)NO` [Compound 8, N-hydroxy-5-(9-(2-(hydroxyamino)-2-oxoethyl)-9H-carbazol-3-yl)pentanamide], the “neurite growth activity and viability above the optimum neuritogenic concentration” value ([1]; Neuro2A cells) is reported as “reduced neurite growth activity and viability”, the optimum neuritogenic concentration ([1]; Neuro2A cells) is reported as 0.1 µM and the “neurite outgrowth promotion compared to no inhibitor (vehicle)” value [1] is reported as “significantly more neurite outgrowth promotion”.
With `O=C(CCCC(=NO)n1c2ccccc2c2ccccc21)NO` [Compound 10, 5-(9H-Carbazol-9-yl)-N-hydroxy-5-(hydroxyimino)pentanamide] the “neurite growth activity and viability above the optimum neuritogenic concentration” value ([1]; Neuro2A cells) was “reduced neurite growth activity and viability”, the optimum neuritogenic concentration ([1]; Neuro2A cells) was 0.1 µM and the “neurite outgrowth promotion compared to no inhibitor (vehicle)” value [1] was “significantly more neurite outgrowth promotion”.
With `O=C(CCCCC(=NO)n1c2ccccc2c2ccccc21)NO` [Compound 11, 6-(9H-Carbazol-9-yl)-N-hydroxy-6-(hydroxyimino)hexanamide] the “neurite growth activity and viability above the optimum neuritogenic concentration” value ([1]; Neuro2A cells) was “reduced neurite growth activity and viability”, the optimum neuritogenic concentration ([1]; Neuro2A cells) was 0.1 µM and the “neurite outgrowth promotion compared to no inhibitor (vehicle)” value [1] was “significantly more neurite outgrowth promotion”.
With `CNCCC(Oc1ccc(C(F)(F)F)cc1)c1ccccc1` (stereo not drawn) [fluoxetine, reference compound] the “freezing duration (social interaction test)” value ([2]; compound 5 (10, 25, 50 mg/kg tested), fluoxetine 15 mg/kg) was “trend of decreased freezing duration”.
In the case of `CN1CCc2c(c3ccccc3n2Cc2ccc(C(=O)NO)cc2)C1` [tubastatin-A, reference compound], the “neurite growth activity and viability above the optimum neuritogenic concentration” value ([1]; Neuro2A cells) is reported as “reduced neurite growth activity and viability”, the optimum neuritogenic concentration ([1]; Neuro2A cells) is reported as 10 µM and the “neurite outgrowth promotion compared to no inhibitor (vehicle)” value [1] is reported as “significantly more neurite outgrowth promotion”.
For `O=C(CCCCCCC(=O)Nc1ccccc1)NO` [vorinostat, suberoylanilide hydroxamic acid, reference compound], the “neurite growth activity and viability above the optimum neuritogenic concentration” value ([1]; Neuro2A cells) was “reduced neurite growth activity and viability” and the optimum neuritogenic concentration ([1]; Neuro2A cells) was 1 µM.
